Measurements from publication PMC4716540 (British Journal of Cancer, 2015).
Several values for one entry are separate records, joined by “and”; a condition that tells them apart may be missing. Equal values may be shown once.

Assays:
[1] = Plasma pharmacokinetics of KW-2478; assay type: in vivo, human
[2] = test system: Hsp70 in peripheral blood mononuclear cells (PBMCs); test: Hsp70 levels in PBMCs by western blot as biomarker for Hsp90 inhibition; assay type: in vivo, human
In short: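 Patients with relapsed/refractory B-cell malignancies received the test compound by 1-h IV infusion on days 1–5 of a 14-day cycle (cohorts 14–176 mg m⁻², 3+3 design). Hsp70 was measured by western blot at an independent central laboratory, as change from baseline, and summarised descriptively by dose level.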

[3] = test system: relapsed/refractory MM and NHL; test: Tumour response by standard criteria for MM and NHL; assay type: in vivo, human; conditions: for Duration of sustained SD: one patient
In short: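 Best tumour response was assessed over all cycles of single-agent treatment. The agent was given by 1-h IV infusion on days 1–5 of each 14-day cycle, at 14–176 mg m⁻². Treatment continued for up to 12 months or until progression, unacceptable toxicity or withdrawal. Intrapatient escalation was allowed after at least two cycles. Chemotherapy, radiotherapy and corticosteroids were excluded. Responses were summarised descriptively by dose level.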

Hsp90 = conditions: ref Nakashima et al, 2010; Ishii et al, 2012; cited from earlier work
[4] = test system: in vitro and in vivo models, including primary MM patient samples; conditions: ref Nakashima et al, 2010, Ishii et al, 2012; cited from earlier work
primary myeloma cells = conditions: in the presence of bone marrow stromal cells; ref Juliger et al, 2008; cited from earlier work
[5] = 14 mg m^–2 iv, day 1, n=3, mean±s.d.
[6] = 14 mg m^–2 iv, day 5, n=3, mean±s.d.
[7] = 28 mg m^–2 iv, day 1, n=3, mean±s.d.
[8] = 28 mg m^–2 iv, day 5, n=3, mean±s.d.
[9] = 47 mg m^–2 iv, day 1, n=3, mean±s.d.
[10] = 47 mg m^–2 iv, day 5, n=2, mean±s.d.
[11] = 71 mg m^–2 iv, day 1, n=3, mean±s.d.
[12] = 71 mg m^–2 iv, day 5, n=2, mean±s.d.
[13] = 99 mg m^–2 iv, day 1, n=3, mean±s.d.
[14] = 99 mg m^–2 iv, day 5, n=3, mean±s.d.
[15] = 132 mg m^–2 iv, day 1, n=6, mean±s.d.
[16] = 132 mg m^–2 iv, day 5, n=6, mean±s.d.
[17] = 176 mg m^–2 iv, day 1, n=6, mean±s.d.
[18] = 176 mg m^–2 iv, day 5, n=5, mean±s.d.
[19] = 25 evaluable patients, all doses

CCc1c(O)cc(O)c(C(=O)c2ccc(OCCN3CCOCC3)c(OC)c2)c1CC(=O)N(CCOC)CCOC [KW-2478]
AUC0–t [1, 5]: 819±403 ng h^–1 ml^–1 | AUC0–∞ [1, 5]: 992±497 ng h^–1 ml^–1 | CL (total plasma clearance) [1, 5]: 28.9±11.1 l h^–1 | Cmax [1, 5]: 645±306 ng ml^–1 | kel (elimination rate constant) [1, 5]: 0.11 ± 0.01 h⁻¹ | t½ (terminal half-life) [1, 5]: 6.05 ± 0.37 h | AUC0–t [1, 6]: 844±445 ng h^–1 ml^–1 | Cmax [1, 6]: 656±342 ng ml^–1 | AUC0–t [1, 7]: 1935±848 ng h^–1 ml^–1 | AUC0–∞ [1, 7]: 2353±1117 ng h^–1 ml^–1 | CL (total plasma clearance) [1, 7]: 23.1±15.9 l h^–1 | Cmax [1, 7]: 1620±556 ng ml^–1 | kel (elimination rate constant) [1, 7]: 0.11 ± 0.02 h⁻¹ | t½ (terminal half-life) [1, 7]: 6.48 ± 0.96 h | AUC0–t [1, 8]: 1639±768 ng h^–1 ml^–1 | Cmax [1, 8]: 1320±531 ng ml^–1 | AUC0–t [1, 9]: 2325±652 ng h^–1 ml^–1 | AUC0–∞ [1, 9]: 2758±891 ng h^–1 ml^–1 | CL (total plasma clearance) [1, 9]: 34.9±8.35 l h^–1 | Cmax [1, 9]: 1990±236 ng ml^–1 | kel (elimination rate constant) [1, 9]: 0.11 ± 0.01 h⁻¹ | t½ (terminal half-life) [1, 9]: 6.60 ± 0.69 h | AUC0–t [1, 10]: 2334±532 ng h^–1 ml^–1 | Cmax [1, 10]: 1705±785 ng ml^–1 | AUC0–t [1, 11]: 2798±432 ng h^–1 ml^–1 | AUC0–∞ [1, 11]: 3197±400 ng h^–1 ml^–1 | CL (total plasma clearance) [1, 11]: 43.0±6.80 l h^–1 | Cmax [1, 11]: 2620±585 ng ml^–1 | kel (elimination rate constant) [1, 11]: 0.11 ± 0.02 h⁻¹ | t½ (terminal half-life) [1, 11]: 6.29 ± 0.93 h | AUC0–t [1, 12]: 3681±497 ng h^–1 ml^–1 | Cmax [1, 12]: 2675±49.5 ng ml^–1 | AUC0–t [1, 13]: 4220±1251 ng h^–1 ml^–1 | AUC0–∞ [1, 13]: 4826±1504 ng h^–1 ml^–1 | CL (total plasma clearance) [1, 13]: 42.7±12.5 l h^–1 | Cmax [1, 13]: 3400±876 ng ml^–1 | kel (elimination rate constant) [1, 13]: 0.12 ± 0.003 h⁻¹ | t½ (terminal half-life) [1, 13]: 5.83 ± 0.14 h | AUC0–t [1, 14]: 3673±932 ng h^–1 ml^–1 | Cmax [1, 14]: 2977±610 ng ml^–1 | AUC0–t [1, 15]: 6910±1864 ng h^–1 ml^–1 | CL (total plasma clearance) [1, 15]: 35.0±9.99 l h^–1 | Cmax [1, 15]: 5410±1622 ng ml^–1 | kel (elimination rate constant) [1, 15]: 0.12 ± 0.01 h⁻¹ | t½ (terminal half-life) [1, 15]: 5.71 ± 0.61 h | AUC0–t [1, 16]: 7262±1331 ng h^–1 ml^–1 | Cmax [1, 16]: 5972±940 ng ml^–1 | CL (total plasma clearance) [1, 17]: 32.8±10.7 l h^–1 | Cmax [1, 17]: 6838±1961 ng ml^–1 | kel (elimination rate constant) [1, 17]: 0.13 ± 0.01 h⁻¹ | t½ (terminal half-life) [1, 17]: 5.43 ± 0.39 h | AUC0–t [1, 18]: 8355±2496 ng h^–1 ml^–1 | Cmax [1, 18]: 6062±1411 ng ml^–1 | Mean t½, range across dose levels ([1]; 14–176 mg m^–2): 5.4 to 6.6 h | Total CL, range of means across dose levels ([1]; 14–176 mg m^–2): 23.1–43.0 l h^–1 | Manner of plasma concentration decline ([1]; after end of infusion, rapid distribution phase and slower elimination phase): biphasic | Mean Cmax and AUC values in relation to dose ([1]; days 1 and 5): increased linearly in relation to dose | Accumulation from days 1 to 5 (Cmax, AUC) ([1]; once daily days 1–5): no relevant accumulation | Terminal half-life ([1]; plasma, iv infusion over 1 h): ~6 h | Hsp70 induction above baseline in PBMCs ([2]; doses ⩾71 mg m^–2, 8 h after dosing on days 1 and 5): ≥ 25% | Doses at which Hsp70 levels in PBMCs increased (target inhibition inferred) ([2]; western blot): ≥ 71 mg m^–2 | Progressive disease, MM patients ([3]; 21 evaluable MM patients): 4.8% | Stable disease (SD), MM patients ([3]; 21 evaluable MM patients): 95.2% | Evaluable patients with stable disease (disease stabilisation rate) [3, 19]: 96% | Overall disease control rate [3, 19]: 96.0% | Patients with SD lasting ⩾3 months ([3]; all doses): Eight | Patients with SD lasting ⩾6 months (free of disease progression) ([3]; all doses): five | Complete or partial responses ([3]; best tumour response over all cycles): No patients achieved complete or partial responses | Stable disease (SD), NHL patients ([3]; four evaluable NHL patients): 100% | Duration of response ([3]; individual patient, MM, 99 mg m^–2): 3.1 months | Duration of response ([3]; individual patient, NHL, 99 mg m^–2): 1.5 months | Duration of response ([3]; individual patient, NHL, 176 mg m^–2): 1.3 months | Duration of response ([3]; individual patients, MM, 14 mg m^–2): 1 months and 1.4 months | Duration of response ([3]; individual patients, MM, 28 mg m^–2): 11.3 months and 0.8 months and 1.8 months | Duration of response ([3]; individual patients, MM, 47 mg m^–2): 1.3 months and 1 months | Duration of response ([3]; individual patients, MM, 71 mg m^–2): 1.1 months and 5.1 months | Duration of response ([3]; individual patients, MM, 132 mg m^–2): 1.4 months and 8.8 months and 12.9 months | Duration of response ([3]; individual patients, MM, 176 mg m^–2): 3.5 months and 1.3 months and 11.9 months and 2 months | Duration of response ([3]; individual patients, NHL, 132 mg m^–2): 1.4 months and 8.2 months | Duration of sustained SD ([3]; 132 mg m^–2 cohort): 12.9 months | Duration of sustained SD ([3]; 176 mg m^–2 cohort): 11.9 months | Binding affinity to Hsp90 (Hsp90): high binding affinity | Antitumour activity [4]: potent antitumour activity | Activity against primary myeloma cells (primary myeloma cells): retained
